Test results taken from ChEMBL document CHEMBL3286367, “Synthesis of new class of spirocarbocycle derivatives by multicomponent domino reaction and their evaluation for antimicrobial, anticancer activity and molecular docking studies” (2014).
Values after ≈ are worked out from the molar mass of the structure shown. Active and inactive are the calls of the source. No cut-off for these calls is given here.

How the values were obtained:
Klebsiella aerogenes [1] = assay: Antimicrobial activity against Enterobacter aerogenes MTCC 111 assessed as absence of visible growth after 48 to 72 hrs; format: functional
Shigella flexneri [2] = assay: Antimicrobial activity against Shigella flexneri MTCC 1457 assessed as absence of visible growth after 24 hrs
Klebsiella aerogenes [3] = assay: Antimicrobial activity against Enterobacter aerogenes MTCC 111 assessed as zone of inhibition at 1 mg/disc after 24 hrs incubation by disc diffusion assay; format: functional
In short: (§1)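 Inocula grown in Mueller Hinton broth for 24 h at 37 °C and swabbed onto Mueller Hinton agar. Discs carried 1 mg compound each and stood 30 min at room temperature before 24 h incubation at 37 °C. Solvent as negative control. Inhibition zones recorded in mm; experiment done twice.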

Staphylococcus aureus [4] = assay: Antimicrobial activity against methicillin-resistant Staphylococcus aureus assessed as absence of visible growth after 48 to 72 hrs; format: functional
In short: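 Broth two-fold serial dilution in 96-well plates, 1000 to 7.81 µg/mL, compound dissolved in DMSO (2%). Inoculum grown in Mueller Hinton broth 24 h at 37°C. Streptomycin positive control. 5 µl of tested broth plated on MHA; MIC is the lowest concentration inhibiting visible growth on agar.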

Proteus vulgaris [5] = assay: Antimicrobial activity against Proteus vulgaris MTCC 1771 assessed as absence of visible growth after 48 to 72 hrs; format: functional
Staphylococcus aureus [6] = assay: Antimicrobial activity against Staphylococcus aureus MTCC 96 assessed as absence of visible growth after 24 hrs
[7] = system: Staphylococcus epidermidis; assay: Antimicrobial activity against Staphylococcus epidermidis MTCC 3615 assessed as absence of visible growth after 48 to 72 hrs; format: functional
Salmonella typhimurium [8] = assay: Antimicrobial activity against Salmonella typhimurium MTCC 1251 assessed as zone of inhibition at 1 mg/disc after 24 hrs incubation by disc diffusion assay; format: functional, Salmonella enterica subsp. enterica serovar Typhimurium; in short: as §1
Proteus vulgaris [9] = assay: Antimicrobial activity against Proteus vulgaris MTCC 1771 assessed as zone of inhibition at 1 mg/disc after 24 hrs incubation by disc diffusion assay; format: functional; in short: as §1
Staphylococcus aureus [10] = assay: Antimicrobial activity against methicillin-resistant Staphylococcus aureus assessed as zone of inhibition at 1 mg/disc after 24 hrs incubation by disc diffusion assay; format: functional
In short: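 Inoculum grown in Mueller Hinton broth 24 h at 37°C, swabbed onto Mueller Hinton agar and dried 10 min. Discs loaded at 1 mg/disc, then 30 min at room temperature for diffusion. Plates incubated 24 h at 37°C. Solvent negative control; streptomycin positive control. Zone of inhibition read in mm; experiment done twice.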

Micrococcus luteus [11] = assay: Antimicrobial activity against Micrococcus luteus MTCC 106 assessed as absence of visible growth after 48 to 72 hrs; format: functional
Malassezia pachydermatis = assay: Antifungal activity against Malassezia pachydermatis assessed as zone of inhibition at 1 mg/disc after 48 hrs incubation by disc diffusion assay; format: functional
In short: (§2)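 Disc diffusion on Mueller Hinton agar with swabbed cultures, 1 mg compound per disc. Discs stood 30 min at room temperature for diffusion, then plates incubated 48 h at 28 °C. Solvent as negative control. Yeast pre-grown in Sabouraud dextrose broth at 28 °C for 48-72 h; filamentous fungal spores came from SDA slants grown 10 days at 28 °C. Zone diameters in mm; run twice.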

Candida albicans = assay: Antifungal activity against Candida albicans MTCC 227 assessed as zone of inhibition at 1 mg/disc after 48 hrs incubation by disc diffusion assay; format: functional; in short: as §2
Micrococcus luteus [12] = assay: Antimicrobial activity against Micrococcus luteus MTCC 106 assessed as zone of inhibition at 1 mg/disc after 24 hrs incubation by disc diffusion assay; format: functional; in short: as §1
Klebsiella pneumoniae [13] = assay: Antimicrobial activity against Klebsiella pneumonia MTCC 109 assessed as zone of inhibition at 1 mg/disc after 24 hrs incubation by disc diffusion assay; format: functional; in short: as §1
Salmonella typhimurium [14] = assay: Antimicrobial activity against Salmonella typhimurium MTCC 1251 assessed as absence of visible growth after 48 to 72 hrs; format: functional, Salmonella enterica subsp. enterica serovar Typhimurium; conditions: Salmonella enterica
Klebsiella pneumoniae [15] = assay: Antimicrobial activity against Klebsiella pneumonia MTCC 109 assessed as absence of visible growth after 24 hrs
Staphylococcus aureus [16] = assay: Antimicrobial activity against Staphylococcus aureus MTCC 96 assessed as zone of inhibition at 1 mg/disc after 24 hrs incubation by disc diffusion assay; format: functional; in short: as §1
Shigella flexneri [17] = assay: Antimicrobial activity against Shigella flexneri MTCC 1457 assessed as zone of inhibition at 1 mg/disc after 24 hrs incubation by disc diffusion assay; format: functional; in short: as §1
[18] = system: Staphylococcus epidermidis; assay: Antimicrobial activity against Staphylococcus epidermidis MTCC 3615 assessed as zone of inhibition at 1 mg/disc after 24 hrs incubation by disc diffusion assay; format: functional; in short: as §1
Klebsiella pneumoniae [19] = assay: Antimicrobial activity against Klebsiella pneumonia MTCC 109 assessed as absence of visible growth after 48 to 72 hrs; format: functional
Proteus vulgaris [20] = assay: Antimicrobial activity against Proteus vulgaris MTCC 1771 assessed as absence of visible growth after 24 hrs

Structure (SMILES)	MIC (Klebsiella aerogenes [1]) [µg/mL]	MIC (Shigella flexneri [2]) [µg/mL]	inhibition zone (IZ) (Klebsiella aerogenes [3]) [mm]	inhibition (Staphylococcus aureus [4])	inhibition (Staphylococcus aureus [6])	MIC [7] [µg/mL]	inhibition zone (IZ) (Salmonella typhimurium [8]) [mm]	inhibition (Staphylococcus aureus [10])	MIC (Micrococcus luteus [11]) [µg/mL]	inhibition zone (IZ) (Malassezia pachydermatis) [mm]	inhibition zone (IZ) (Micrococcus luteus [12]) [mm]	inhibition zone (IZ) (Klebsiella pneumoniae [13]) [mm]	MIC (Salmonella typhimurium [14]) [µg/mL]	inhibition (Staphylococcus aureus [16])	inhibition zone (IZ) (Shigella flexneri [17]) [mm]	inhibition zone (IZ) [18] [mm]	further results
N#CC1=C(N)[C@]2(C(=O)Nc3ccccc32)[C@@H](c2ccc(Cl)cc2)[C@@H]2CCCC=C12	250 (≈ 622 µM)	250 (≈ 622 µM)	10	inactive	inactive	250 (≈ 622 µM)	12	inactive	1000 (≈ 2490 µM)	11	9	16	250 (≈ 622 µM)	inactive	10	13	MIC (Proteus vulgaris [5]): 125 µg/mL (≈ 311 µM); inhibition zone (IZ) (Proteus vulgaris [9]): 17 mm; inhibition zone (IZ) (Candida albicans): 9 mm; MIC (Klebsiella pneumoniae [15]): 125 µg/mL (≈ 311 µM)
N#CC1=C(N)[C@]2(C(=O)Nc3ccccc32)[C@@H](c2cccc3ccccc23)[C@@H]2CCCC=C12	125 (≈ 299 µM)	500 (≈ 1200 µM)	18	inactive	inactive	125 (≈ 299 µM)	14	inactive	250 (≈ 599 µM)	9	10	16	250 (≈ 599 µM)	inactive	12	15	MIC (Klebsiella pneumoniae [19]): 125 µg/mL (≈ 299 µM); inhibition (Proteus vulgaris [9]): inactive; inhibition (Candida albicans): inactive; inhibition (Proteus vulgaris [20]): inactive
